# The list is not random: actives were taken first. Their share in the collection is about 1.2%.
# procasp3 activ: activators of human procaspase-3 D3A mutant, primary screen, biochemical, absorbance, PC-3 D3A mutant, single concentration; AID 463141, 2010; recombinant procaspase-3 D3A, Ac-DEVD-pNA absorbance 405 nm; activation, % at 8.5 µM; 330,000 tested, 0.11% active; Caspase-3 (Homo sapiens), P42574;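 active means activation above the mean of all tested compounds plus 3 SD, cut at about 21% in these data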;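 further: 0% = DMSO alone and 100% = DMSO wells spiked with extra 5 µM PC-3 D3A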
#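 Assay system: Procaspase-3 D3A mutant, all three cleavage aspartates alanine. Buffer or medium: Zinc-free HEPES saline buffer with Triton X-100. Times: 1 h compound preincubation, 2 h substrate hydrolysis at 25 °C. Measured by: 405 nm absorbance of p-nitroaniline, reads at 0 and 120 min. Read-out basis: percent activation relative to control range. Replicates: singlicate.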
# p-CIP stab down: p/CIP-EGFP fusion destabilizers, primary screen, fluorescence, F442A cells | decrease of EGFP signal, % at 10 µM | Q05BA5 | AID 1984, 2009 | 16 h | 290,000 tested, 0.01% active;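 active means EGFP signal decrease of at least 30% at 10 µM or well 3 SD below plate mean, unless failing retest; inactive means the rest, including hits failing retest or dose response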
# Rce1 inh: yeast Rce1p protease inhibitors, primary screen, biochemical, fluorescence, cell-free homogeneous; CAAX prenyl protease 2 (Saccharomyces cerevisiae (strain ATCC 204508 / S288c)), Q03530; yeast membranes, quenched prenylated peptide cleavage fluorescence; calls only; 290,000 tested, 0.27% active; AID 2563, 2010;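 active means fall in fluorescence gain of 50% or more versus controls, with final raw signal at or below 3038400; inconclusive means same 50% fall but final raw signal above 3038400; inactive means fall in fluorescence gain under 50%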;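 further: plate controls were neutral control wells for no effect and wells lacking membranes for full effect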
# Target sequence (Q03530 whole entry, looked up): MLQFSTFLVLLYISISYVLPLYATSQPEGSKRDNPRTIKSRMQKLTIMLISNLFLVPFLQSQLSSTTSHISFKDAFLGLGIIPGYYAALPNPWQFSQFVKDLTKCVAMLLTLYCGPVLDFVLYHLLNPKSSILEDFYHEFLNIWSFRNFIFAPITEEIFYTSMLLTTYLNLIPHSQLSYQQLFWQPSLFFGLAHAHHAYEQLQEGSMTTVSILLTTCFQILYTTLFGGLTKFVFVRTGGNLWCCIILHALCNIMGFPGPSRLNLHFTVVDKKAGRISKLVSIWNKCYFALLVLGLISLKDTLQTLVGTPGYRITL
# procasp7 counter: procaspase-7 activators, primary screen, counter-screen for procaspase-3 activator project, biochemical, absorbance, HTS, human. Caspase-7 (Homo sapiens), P55210. recombinant procaspase-7, Ac-DEVD-pNA absorbance 405 nm; D23A/D198A/D206A triple mutant, cannot self-cleave; scale: DMSO 0, 5 µM enzyme 100. activation, % at 8.5 µM. 330,000 tested, 0.093% active. AID 463210, 2010;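 active means percent activation above the screen-wide mean plus 3 SD, cut at about 25% in these data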
# Target sequence (P55210 whole entry D23A/D198A/D206A): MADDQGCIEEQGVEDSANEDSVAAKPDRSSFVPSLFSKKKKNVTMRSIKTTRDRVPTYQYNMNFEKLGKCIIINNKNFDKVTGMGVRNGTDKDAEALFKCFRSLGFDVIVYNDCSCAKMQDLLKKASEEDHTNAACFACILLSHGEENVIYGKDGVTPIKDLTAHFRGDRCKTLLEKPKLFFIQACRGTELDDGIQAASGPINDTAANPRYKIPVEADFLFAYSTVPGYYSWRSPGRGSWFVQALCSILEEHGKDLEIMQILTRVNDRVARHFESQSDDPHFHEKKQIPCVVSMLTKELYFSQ
#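 Assay system: Uncleavable procaspase-7 mutant enzyme / Input: 2 µM procaspase-7 mutant as dispensed / Dosing: single nominal 8.5 µM compound dose, 0.8% DMSO final / Timing: 1 h enzyme–compound preincubation and 2 h substrate reaction, both 25 °C / Detection: p-Nitroaniline absorbance at 405 nm, read at 0 and 120 min / Replication: singlicate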
# FXN GAA850 act: FXN promoter activators, primary screen, cell-based, luciferase luminescence, HEK293 lucGAA850. HEK293 lucGAA850 FXN promoter luciferase reporter, 24 h; percent of 10 µM SAHA response. activation, % at 6 µM. 360,000 tested, 0.56% active. AID 540364, 2011;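 active means activation above the average of all compounds screened plus 3 SD, cutoff fixed separately per campaign, cut at about 7.5% in these data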;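 further: 0% = DMSO wells and 100% = 10 µM SAHA wells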
# Hep lipid drop: inhibitors of hepatocyte lipid droplet formation, primary screen, imaging, high-throughput imaging, BODIPY stain. 240,000 tested, 0.4% active. AID 1656, 2009. inhibition, % at 6.5 µM. AML12 mouse hepatocytes, oleate lipid droplets;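 active means lipid droplet intensity inhibited by at least 50%, with more than 500 cells counted; inconclusive means wells with under 300 cells, treated as cytotoxic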
#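 Test system: AML12 hepatocytes (mouse); reagent: oleate loading, 100 µM; dosing: one dose, 6.5 µM compound; incubation: overnight exposure; signal: fluorescence imaging, 20x objective, two fields per well; read-out basis: % inhibition of corrected integrated BODIPY droplet signal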
# PC3 D3A act: procaspase-3 activators, counter-screen for dual procaspase-3/7 activator project, biochemical, absorbance, PC-3 D3A mutant, human. 290 tested, under 10 active. shares compounds with procasp7 counter. activation, % at 8.5 µM. recombinant PC-3 D3A, Ac-DEVD-pNA absorbance 405 nm; aspartates 9, 28, 175 changed to alanine; 100% = enzyme control. AID 493114, 2011;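 active means mean percent activation across triplicates above a set limit taken from the earlier primary procaspase-3 screen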;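 further: 0% = DMSO wells and 100% = DMSO wells with 5 µM added PC-3 D3A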
# PC7 dual conf: activation of procaspase-7 enzyme – biochemical, absorbance, human, dual procaspase-3/-7 activator project, confirmation; shares compounds with procasp7 counter; 290 tested, under 10 active; activation, % at 8.5 µM; recombinant procaspase-7, Ac-DEVD-pNA absorbance 405 nm; D23A/D198A/D206A mutant that cannot self-cleave;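 active means mean activation above a set limit carried over from the earlier primary screen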;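 further: 0% = DMSO only and 100% = DMSO with added 5 µM PC-7 enzyme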
# * = called active by the depositor; i = inactive; ? = inconclusive; nt = not tested or not shown.
SMILES,procasp3 activ,p-CIP stab down,Rce1 inh,procasp7 counter,FXN GAA850 act,Hep lipid drop,PC3 D3A act,PC7 dual conf
CC1(Cc2cc(Cl)ccc2C(F)(F)F)C(=O)Nc2cc(F)ccc21 (centres undefined),nt,nt,nt,nt,0,nt,nt,nt
COc1ccc(C(=O)N/N=C/c2ccc3cccc(OCc4ccccc4)c3n2)cc1,4,-7,i,30*,-1,nt,8,7
O=C(Cn1c2ccccc2c(=O)c2ccccc21)Nc1cccc(F)c1,50*,2,nt,93*,3,-3,-28,-38
CC(=O)OC[C@@H]1CN(Cc2ccccc2)C[C@H](n2cnc3c(N4CCN(c5ccccc5)CC4)ncnc32)O1,nt,nt,nt,nt,-1,nt,nt,nt
COC(=O)N(NC(=O)C(O)(CCC(C)C)CCC(C)C)c1ccccc1,4,1,i,-2,-3,-7,nt,nt
CC[C@@]12C(=O)N(c3ccc(OC)cc3)C(=O)N1[C@H](c1cccc(C)c1)[C@@H]1C(=O)N(Cc3ccccc3)C(=O)[C@@H]12,6,-2,i,1,4,4,nt,nt
O=C(NNC(=O)c1cc2cc3ccccc3nc2s1)c1cccc(C(F)(F)F)c1,0,3,i,26*,-1,nt,-23,-19
CCCS(=O)(=O)c1c(S(=O)(=O)CCC)c2cc(-c3ccncc3)ccn2c1C(=O)OC,29*,-6,i,34*,1,-8,-29,-35
CCOc1ccc2ccccc2c1/C=N/NC(=O)c1cc(C)[nH]n1,-1,-9,i,2,1,-26,nt,nt
O=C(Nc1sc2c(c1C(=O)O)CCCC2)c1cccs1,0,-10,i,-12,3,nt,nt,nt
COc1ccc2nc3cc(Cl)ccc3c(Nc3cc(C(C)C)c(O)cc3C)c2c1,-18,3,i,26*,-7,-7,-18,-23
Cc1c(C(=O)N(Cc2ccc(F)cc2)C2CCS(=O)(=O)C2)oc2ccccc12 (centres undefined),0,-11,i,-3,3,-5,nt,nt
Cc1ccc([C@H]2N[C@]3(CCCN(Cc4ccc(Br)cc4)C3=O)[C@H]3C(=O)N(C)C(=O)[C@@H]23)cc1,nt,nt,nt,nt,-5,nt,nt,nt
Cc1cc(C)c(NC(=O)c2cccc3c2C(=O)N(C2CCCCC2)C3)c(C)c1,5,2,i,3,1,12,nt,nt
COc1ccc(-n2c(N)c(C(=O)NCc3ccco3)c3nc4ccccc4nc32)cc1,-5,-17,i,44*,3,nt,-30,-37
O=C(C1=NN(c2ccccc2)C2C(=O)N(c3ccccc3)C(=O)C12)c1ccccc1 (centres undefined),26*,-5,i,41*,1,-2,40*,27*
CCC(C)Sc1cc(-c2nc3ccc(C)cn3c2NCc2ccccc2)ccc1OC (centres undefined),22*,nt,i,28*,-5,nt,-27,-30
Cc1cccc(C2=NN(c3ccc(Br)cc3)[C@@H](C(=O)N3CCOC3=O)[C@@H]2c2ccccc2)c1,20,nt,nt,32*,-1,nt,-30,-33
CCOC(=O)/C(=N/Nc1ccccc1)c1csc(Nc2ccccc2)n1,-3,-4,i,6,7,18,nt,nt
COc1ccccc1OCCn1cc(/C=C(\C#N)C(=O)NCc2ccco2)c2ccccc21,1,-7,i,50*,0,0,3,1
CCn1c(CNC(=O)c2cccc(C)c2)nnc1SCC(=O)Nc1nnc(C)s1,-2,0,i,2,0,32,nt,nt
COc1ccc(C2CC(c3ccccc3F)=NN2c2ccc(S(N)(=O)=O)cc2)cc1 (centres undefined),34*,nt,nt,35*,1,nt,-29,-34
COc1ccc(Nc2ncc(C(=O)N3CCN(c4ccc(F)cc4)CC3)c3ccccc23)cc1,13,-16,i,27*,-2,nt,8,0
CCc1ccc(C2=NN(c3ccc(S(N)(=O)=O)cc3)C(c3ccc(F)cc3)C2)cc1 (centres undefined),59*,6,?,27*,1,-1,-31,-36
COc1ccc(CCC(=O)Nc2ccc(OC)c(S(=O)(=O)N3CCCCC3)c2)cc1,0,nt,nt,-2,1,nt,nt,nt
SMILES,procasp3 activ,p-CIP stab down,Rce1 inh,procasp7 counter,FXN GAA850 act,Hep lipid drop,PC3 D3A act,PC7 dual conf
O=C(NCc1ccc(F)cc1)c1cc(C2CCCCN2S(=O)(=O)c2ccc(F)cc2F)on1 (centres undefined),nt,nt,nt,nt,3,nt,nt,nt
O=C(Nc1ccc(O)c(-c2nc3ccccc3s2)c1)C1=COCCO1,-1,-6,i,32*,1,0,2,1
COc1ccccc1/C=C/C(=O)OCC(=O)NC1CCCCCCC1,0,nt,nt,18,1,nt,nt,nt
O=C(c1cccs1)N1C[C@H](n2cc(C3CC3)nn2)[C@@H](O)C[C@@H]1c1ccc(Cl)cc1,nt,nt,nt,nt,-3,nt,nt,nt
CCCCN(CC)CCNC(=O)c1cc2c(=O)n(C)c3ccccc3c2s1,2,-2,i,6,-1,-4,nt,nt
CCOC(=O)/C(C#N)=C/Nc1cc(OC)ccc1OC,95*,4,i,87*,1,-15,9,6
CCc1nc2ccc(C(=O)NCc3ccc(OC)cc3)cn2c1N(CC)CCOC,nt,nt,nt,nt,0,nt,nt,nt
O=C(CNS(=O)(=O)c1ccc([N+](=O)[O-])cc1)N/N=C/c1ccc(O)cc1O,-7,-7,i,2,0,1,nt,nt
COc1ccc([C@@H]2[C@@H]3C(=O)N(C(C)(C)C)C(=O)[C@@H]3[C@]3(Cc4ccc(Cl)cc4)C(=O)N(c4cccc(Br)c4)C(=O)N23)cc1,5,-17,i,-5,1,-2,nt,nt
Nc1ccc(-n2c(N)c(C(=O)NCc3ccc4c(c3)OCO4)c3nc4ccccc4nc32)cc1,-5,nt,i,44*,-4,nt,-29,-31
CC(=O)C1[C@H](N(C)C)CC2C3CC=C4CC(O)CC[C@]4(C)C3CC[C@@]21C (some centres undefined),1,5,i,2,0,12,nt,nt
